Legend:
Solubility = type: physicochemical
[1] = system: TNF-α secretion by LPS-stimulated THP-1 cells; experiment: TNF-α secretion assay in LPS-stimulated THP-1 cells; type: cell-based, human; settings: for Suppression of TNF-α secretion (in words): 50 μg/ml, Figure 2; for inhibition at 100 µg/mL: Homo sapiens, THP-1, read-out: % Inhibition of TNF-α secretion
How it was run: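 THP-1 cells (RPMI-1640 with 0.05 mM 2-mercaptoethanol, 2 mM glutamine, 10% FBS) plated in log phase at 4 × 10^5/well. After 24 h, 50 nM PMA is added with test compound; after 24 h more, medium is replaced with compound-only medium. After 24 h, LPS 10 μg/ml is added, supernatants taken at 2 h, and human TNF-α measured by ELISA against the kit standard curve. Run in triplicate; % inhibition.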

Caco-2 = Caco-2 permeability; type: in vitro ADME
LITAF = experiment: Western blot of LITAF expression in cells; type: cell-based; settings: Figure 6
[2] = Chemical stability in aqueous buffer; type: physicochemical
Mouse plasma stability = type: in vitro ADME
[3] = system: LPS-induced lethality in mice; experiment: LPS-induced endotoxic shock model; type: in vivo; settings: for Protection from lethal dose of LPS (mortality/morbidity): 40 mg/kg ip pretreatment, 24 h observation
How it was run: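 C57 mice (8–12 weeks, 20–25 g, n = 8) get test compound i.p., then immediately a lethal i.p. LPS challenge. D-galactosamine (40 μg/g, as 4 μg/μL in DMSO) and E. coli LPS (0.25 μg/mouse, in 0.1 mL PBS with 1% BSA) are injected i.p. Controls get DMSO, then LPS. Mortality and morbidity are checked hourly for 24 h.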

[4] = Preliminary pharmacokinetic evaluation; type: in vivo, mice; settings: for half-life: mouse, in vivo
THP-1 cells = experiment: Cytotoxicity; type: cell-based, human; settings: at concentrations active in the TNF-α secretion assay
[5] = system: TNF-α release from NIH3T3 cells; settings: cited from earlier work
TNF-α release in mice = settings: cited from earlier work
[6] = system: MAPKAP-K3 (MAPK-activated protein kinase 3); settings: kinase selectivity screening; cited from earlier work
[7] = system: DYRK1A (dual-specificity tyrosine-phosphorylated and regulated kinase 1A); settings: kinase selectivity screening; cited from earlier work
Aurora B = settings: kinase selectivity screening; cited from earlier work
[8] = system: PRAK (p38-regulated/activated kinase); settings: kinase selectivity screening; cited from earlier work
IκB kinase (IKK) = settings: kinase selectivity screening; cited from earlier work

COC1=CC(=O)O[C@@H](/C=C/c2ccccc2)C1 [Compound 1, kavain]
solubility (Solubility; PBS buffer, pH 7, aqueous buffer): > 500 µM | Solubility (in words) (Solubility; pH 7): highly soluble | Suppression of TNF-α secretion (in words) [1]: reproducibly active | inhibition at 100 µg/mL [1]: 98% | Caco-2 permeability, Papp(B→A)/Papp(A→B) (Caco-2): Papp(B→A)/Papp(A→B)=0.7 | Cell permeability (in words) (Caco-2; Caco-2 assay): high level of cell permeability | LITAF expression (LITAF): evidently do not | Chemical stability (in words) ([2]; aqueous buffer): good chemical stability | Chemical Stability, degradation ([2]; at 1 hr, pH=7): <10% degradation at 1 hr, pH=7 | Mouse plasma stability, remaining (Mouse plasma stability; at 2h, 5 μM dose): 99% remaining at 2h (5 μM dose) | Stability in plasma (in words) (Mouse plasma stability; mouse plasma): good chemical stability | Protection from lethal dose of LPS (mortality/morbidity) [3]: no mortality or overt morbidity observed for at least 24 hours | Clearance (in words) ([4]; following dosing, mice): rapidly cleared | half-life ([4]; iv, 1 mg/kg): < 15 min | half-life ([4]; po, 10 mg/kg): < 40 min | Cytotoxicity (THP-1 cells): did not show any cytotoxicity

COC1=CC(=O)O[C@@H](CCc2ccccc2)C1 [Compound 2, dihydrokavain]
Suppression of TNF-α secretion (in words) [1]: reproducibly active | % Inhibition of TNF-α secretion ([1]; LPS-treated THP-1 cells, 100 μg/ml, replicates in parentheses): 95 (3) % | Inhibition of TNF-α release (in words) [5]: lower activity | Survival rate at 24 h ([3]; 40 mg/Kg ip pretreatment): 30% | Delay in time of death compared to vehicle treated animals ([3]; 40 mg/Kg ip, animals that died): about a two hour delay | Protection from lethal dose of LPS (mortality/morbidity) [3]: only partially protected | Cytotoxicity (THP-1 cells): did not show any cytotoxicity | Inhibition of TNF-α release in mice (in words) (TNF-α release in mice): most potent inhibitor

COC1=CC(=O)O[C@@H](CCc2ccc3c(c2)OCO3)C1 [Compound 3, dihydromethysticin]
Suppression of TNF-α secretion (in words) [1]: essentially inactive | Suppression of TNF-α secretion (in words) ([1]; listed as dihydromethysticin): inactivity | inhibition at 100 µg/mL [1]: 37%

COC1=CC(=O)O[C@@H](/C=C/c2ccc3c(c2)OCO3)C1 [Compound 4, methysticin]
Suppression of TNF-α secretion (in words) [1]: essentially inactive | Suppression of TNF-α secretion (in words) ([1]; listed as methysticin): inactivity | inhibition at 100 µg/mL [1]: 43%

COc1ccc(C=CC(=O)c2c(O)cc(OC)cc2OC)cc1 [Compound 8, flavokavain A]
Inhibition of MAPKAP-K3 [6]: inhibits | Inhibition of DYRK1A [7]: inhibits | Inhibition of Aurora B (Aurora B): inhibits | Inhibition of PRAK [8]: inhibits | Inhibition of IKK (IκB kinase (IKK)): inhibits

COC1=CC(=O)OC(c2ccc(-c3ccccc3)cc2)C1 (stereo not drawn) [Compound 15, 6-(Biphenyl-4-yl)-4-methoxy-5,6-dihydro-2H-pyran-2-one]
inhibition at 100 µg/mL [1]: -9%

COC(=O)/C=C(\CC(O)c1ccc(-c2ccccc2)cc1)OC (stereo not drawn) [Compound 16, (E)-Methyl 5-(biphenyl-4-yl)-5-hydroxy-3-methoxypent-2-enoate]
Suppression of TNF-α secretion [1]: ≥ 50% | Dose response of TNF-α secretion suppression ([1]; Figure 5): dose-responsive manner | inhibition at 100 µg/mL [1]: 58% | LITAF expression (LITAF): nearly ablated LITAF expression

COc1cc2c(cc1O)CC[n+]1cc3c(OC)c(OC)ccc3cc1-2.[I-] [Jatrorrhizine iodide]
Protection from lethal dose of LPS (mortality/morbidity) [3]: render mice immune to endotoxic shock-mediated death | Health of surviving animals ([3]; 40 mg/kg ip, after 24h): poor health
